In ChEMBL document CHEMBL3351637 (Eur J Med Chem, 2014):
The source made the active and inactive calls. The rule behind the calls is not given here.

How the values were obtained:
[1] = Stability of the compound in pH 4.5 acetate buffer assessed as compound mean nano particles size at 2 mg/ml by quasi-elastic light scattering method; type: physicochemical
Procedure, shortened: (§1)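 Nanoassemblies formed by solvent displacement into water, 10 mM buffers (citrate or acetate pH 4.5, phosphate pH 7.5, borate or carbonate pH 10.2) or 100 mM NaCl, final 2 mg/mL. Mean diameter by quasi-elastic light scattering at 90° and 25°C, on samples diluted 1:20 in water; each value the average of five measurements.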

[2] = Stability of the compound in pH 10.2 carbonate buffer assessed as compound mean nano particles size at 2 mg/ml by quasi-elastic light scattering method; type: physicochemical; procedure, shortened: as §1
[3] = Stability of the compound in presence of 100 mM NaCl assessed as compound mean nano particles size at 2 mg/ml by quasi-elastic light scattering method; type: physicochemical; procedure, shortened: as §1
[4] = Stability of the compound assessed as compound mean nano particles size diluted with water at 2 mg/ml measured after 3 months at 5 degC by quasi-elastic light scattering method; type: physicochemical; settings: buffer, 2191.5 h
Procedure, shortened: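 Nanoassemblies made by nanoprecipitation in water as 2 mg/mL dispersions, stored at 5°C. Size checked after three months on samples diluted with water, by light scattering.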

[5] = Stability of the compound in pH 4.5 citrate buffer assessed as compound mean nano particles size at 2 mg/ml by quasi-elastic light scattering method; type: physicochemical; procedure, shortened: as §1
A549 [6] = assay: Cytotoxicity against human A549 cells after 48 hrs by SRB assay; type: functional, cell-based; settings: A549, 48 h
A549 [7] = assay: Inhibition of microtubule bundle formation in human A549 cells assessed as cell detachment at 200 ug/mL incubated for 1 hr by alpha-tubulin staining based fluorescence microscopy
Procedure, shortened: (§2)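 A549 cells seeded on glass coverslips at 50000 cells/ml, grown 24 h, then exposed 1 h to 200 µg/ml conjugate or parent drug. Fixed and permeabilized in methanol at -20°C for 6 min, blocked in PBS + 5% BSA, stained with anti-α-tubulin (1:500, 1 h, 37°C), Alexa568 secondary and DAPI nuclei, then imaged by fluorescence microscopy at 63x.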

A549 [8] = assay: Inhibition of microtubule bundle formation in human A549 cells assessed as cell shrinking at 200 ug/mL incubated for 1 hr by alpha-tubulin staining based fluorescence microscopy; procedure, shortened: as §2
[9] = Stability of the compound in water assessed as compound mean nano particles size at 2 mg/ml by quasi-elastic light scattering method; type: physicochemical; settings: buffer; procedure, shortened: as §1
MCF7 [10] = assay: Cytotoxicity against human MCF7 cells in presence of 10 mM DTT after 48 hrs by SRB assay; type: functional, cell-based; settings: MCF7, 48 h
[11] = Stability of the compound in pH 10.2 borate buffer assessed as compound mean nano particles size at 2 mg/ml by quasi-elastic light scattering method; type: physicochemical; procedure, shortened: as §1
MCF7 [12] = assay: Cytotoxicity against human MCF7 cells after 48 hrs by SRB assay; type: functional, cell-based; settings: MCF7, 48 h
Procedure, shortened: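 Nanoassemblies diluted in culture medium and added at various concentrations for 48 h at 37°C/5% CO₂. Survival % vs untreated control; run thrice in triplicate; IC50 from dose–effect curves.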

[13] = Stability of the compound in pH 7.5 phosphate buffer assessed as compound mean nano particles size at 2 mg/ml by quasi-elastic light scattering method; type: physicochemical; procedure, shortened: as §1
[14] = Stability in human serum at 37 degC assessed as ratio of HPLC area of peaks corresponding to intact compound at time zero at 2 mg/ml measured after 48 hrs; type: ADME, cell-free; settings: read-out: Stability
[15] = Stability in pH 9 borate buffer; type: physicochemical
A549 [16] = assay: Induction of microtubule bundling in human A549 cells at 200 ug/mL incubated for 1 hr by alpha-tubulin staining based fluorescence microscopy; type: cell-based
Procedure, shortened: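 A549 cells grown in E-MEM with 10% FBS, 2 mM L-glutamine, penicillin and non-essential amino acids at 37°C, 5% CO2. Seeded at 50000 cells/ml on glass coverslips, exposed after 24 h. Then fixed and permeabilized in methanol at -20°C for 6 min and blocked in PBS+5% BSA. Stained with anti-α-tubulin (1:500), Alexa568 secondary and DAPI, and imaged by fluorescence microscopy.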

A549 [17] = assay: Binding affinity to microtubule in human A549 cells at 200 ug/mL incubated for 1 hr by alpha-tubulin staining based fluorescence microscopy; type: cell-based; procedure, shortened: as §2

Structure (SMILES): CC(C)=CCC/C(C)=C/CC/C(C)=C/CC/C=C(\C)CC/C=C(\C)CCCOC(=O)CCCSSCCCC(=O)O[C@H]1[C@@H](C)CCC[C@H]2O[C@H]2C[C@@H](/C(C)=C/c2csc(C)n2)OC(=O)C[C@H](O)C(C)(C)C(=O)[C@@H]1C
- Stability [1]: 201.5 nm
- Stability [2]: 212.2 nm
- Stability [3]: 312.9 nm
- Stability [4]: 191.1 nm
- Stability [5]: 197.8 nm
- IC50 (A549 [6]): > 5000 nM
- inhibition (A549 [7]): Active
- inhibition (A549 [8]): Active
- Stability [9]: 165.1 nm
- IC50 (MCF7 [10]): 500 nM
- Stability [11]: 207.7 nm
- IC50 (MCF7 [12]): 1300 nM
- Stability [13]: 235.5 nm
- remaining at 48 h, 2 mg/ml [14]: 58%

Structure (SMILES): COc1cc([C@@H]2c3cc4c(cc3[C@H](OC(=O)CCCCCCCCC(=O)OCCC/C(C)=C/CC/C(C)=C/CC/C=C(\C)CC/C=C(\C)CCC=C(C)C)[C@H]3COC(=O)[C@H]23)OCO4)cc(OC)c1OC
- Stability [1]: 287.5 nm
- Stability [2]: 315 nm
- Stability [3]: 720.3 nm
- Stability [4]: 210.5 nm
- Stability [5]: 629.2 nm
- Stability [9]: 180.5 nm
- IC50 (MCF7 [10]): 111000 nM
- Stability [15]: Stable
- Stability [11]: 211.3 nm
- IC50 (MCF7 [12]): 106000 nM
- Stability [13]: 193.5 nm
- remaining at 48 h, 2 mg/ml [14]: 82%

Structure (SMILES): CC(=O)O[C@H]1C(=O)[C@@]2(C)[C@H]([C@H](OC(=O)c3ccccc3)[C@]3(O)C[C@H](OC(=O)[C@H](O)[C@@H](NC(=O)c4ccccc4)c4ccccc4)C(C)=C1C3(C)C)[C@]1(OC(C)=O)CO[C@@H]1C[C@@H]2O [PACLITAXEL]
- IC50 (A549 [6]): 82 nM
- Activity (A549 [16]): Active
- inhibition (A549 [7]): Active
- inhibition (A549 [8]): Active

Structure (SMILES): COc1cc([C@@H]2c3cc4c(cc3[C@H](OC(=O)CCCSSCCCC(=O)OCCC/C(C)=C/CC/C(C)=C/CC/C=C(\C)CC/C=C(\C)CCC=C(C)C)[C@H]3COC(=O)[C@H]23)OCO4)cc(OC)c1OC
- Stability [1]: 275.9 nm
- Stability [2]: 242.9 nm
- Stability [3]: 676 nm
- Stability [4]: 215.3 nm
- Stability [5]: 428.3 nm
- IC50 (A549 [6]): 7640 nM
- inhibition (A549 [7]): Active
- inhibition (A549 [8]): Active
- Stability [9]: 185.9 nm
- IC50 (MCF7 [10]): 60 nM
- Stability [11]: 202.3 nm
- IC50 (MCF7 [12]): 400 nM
- Stability [13]: 201.5 nm
- remaining at 48 h, 2 mg/ml [14]: 52%

Structure (SMILES): CC(C)=CCC/C(C)=C/CC/C(C)=C/CC/C=C(\C)CC/C=C(\C)CCCOC(=O)CCCCCCCCC(=O)O[C@H]1[C@@H](C)CCC[C@H]2O[C@H]2C[C@@H](/C(C)=C/c2csc(C)n2)OC(=O)C[C@H](O)C(C)(C)C(=O)[C@@H]1C
- Stability [1]: 206 nm
- Stability [2]: 312.2 nm
- Stability [3]: 502.4 nm
- Stability [4]: 142.9 nm
- Stability [5]: 203.2 nm
- Stability [9]: 125.3 nm
- IC50 (MCF7 [10]): 45100 nM
- Stability [15]: Stable
- Stability [11]: 351.1 nm
- IC50 (MCF7 [12]): 40200 nM
- Stability [13]: 212.9 nm
- remaining at 48 h, 2 mg/ml [14]: 70%

Structure (SMILES): CC[C@@]1(OC(=O)CCCCCCCCC(=O)OCCC/C(C)=C/CC/C(C)=C/CC/C=C(\C)CC/C=C(\C)CCC=C(C)C)C(=O)OCc2c1cc1n(c2=O)Cc2cc3ccccc3nc2-1
- Stability [1]: 275.9 nm
- Stability [2]: 242.9 nm
- Stability [3]: 461.1 nm
- Stability [4]: 172.4 nm
- Stability [5]: 375.4 nm
- Stability [9]: 160.2 nm
- IC50 (MCF7 [10]): 20100 nM
- Stability [15]: Stable
- Stability [11]: 202.3 nm
- IC50 (MCF7 [12]): 10500 nM
- Stability [13]: 201.5 nm
- remaining at 48 h, 2 mg/ml [14]: 85%

Structure (SMILES): CC(=O)O[C@H]1C(=O)[C@@]2(C)[C@H]([C@H](OC(=O)c3ccccc3)[C@]3(O)C[C@H](OC(=O)[C@H](OC(=O)CCCSSCCCC(=O)OCCC/C(C)=C/CC/C(C)=C/CC/C=C(\C)CC/C=C(\C)CCC=C(C)C)[C@@H](NC(=O)c4ccccc4)c4ccccc4)C(C)=C1C3(C)C)[C@]1(OC(C)=O)CO[C@@H]1C[C@@H]2O
- Stability [1]: > 2 um
- Stability [2]: 723.3 nm
- Activity (A549 [17]): Active
- Stability [3]: > 2 um
- Stability [4]: 106.5 nm
- Stability [5]: 462.4 nm
- IC50 (A549 [6]): 490 nM
- inhibition (A549 [7]): Active
- inhibition (A549 [8]): Active
- Stability [9]: 100.8 nm
- IC50 (MCF7 [10]): 3 nM
- Stability [11]: 181.7 nm
- IC50 (MCF7 [12]): 60 nM
- Stability [13]: 162.4 nm
- remaining at 48 h, 2 mg/ml [14]: 93%

Structure (SMILES): CC(=O)O[C@H]1C(=O)[C@@]2(C)[C@H]([C@H](OC(=O)c3ccccc3)[C@]3(O)C[C@H](OC(=O)[C@H](OC(=O)OCC/C(C)=C/CC/C(C)=C/CC/C=C(\C)CC/C=C(\C)CCC=C(C)C)[C@@H](NC(=O)c4ccccc4)c4ccccc4)C(C)=C1C3(C)C)[C@]1(OC(C)=O)CO[C@@H]1C[C@@H]2O
- Stability [4]: 181.1 nm
- IC50 (MCF7 [10]): 8700 nM
- IC50 (MCF7 [12]): 9100 nM
- remaining at 48 h, 2 mg/ml [14]: 94%

Structure (SMILES): CC(=O)O[C@H]1C(=O)[C@@]2(C)[C@H]([C@H](OC(=O)c3ccccc3)[C@]3(O)C[C@H](OC(=O)[C@H](OC(=O)CCCCCCCCC(=O)OCCC/C(C)=C/CC/C(C)=C/CC/C=C(\C)CC/C=C(\C)CCC=C(C)C)[C@@H](NC(=O)c4ccccc4)c4ccccc4)C(C)=C1C3(C)C)[C@]1(OC(C)=O)CO[C@@H]1C[C@@H]2O
- Stability [1]: > 2 um
- Stability [2]: 635.9 nm
- Stability [3]: > 2 um
- Stability [4]: 110.5 nm
- Stability [5]: 391.2 nm
- Stability [9]: 107.9 nm
- IC50 (MCF7 [10]): 1530 nM
- Stability [15]: Stable
- Stability [11]: 161.4 nm
- IC50 (MCF7 [12]): 1210 nM
- Stability [13]: 125.6 nm
- remaining at 48 h, 2 mg/ml [14]: 95%

Structure (SMILES): C/C(=C\c1csc(C)n1)[C@@H]1C[C@@H]2O[C@@H]2CCC[C@H](C)[C@H](O)[C@@H](C)C(=O)C(C)(C)[C@@H](O)CC(=O)O1 [EPOTHILONE A]
- IC50 (A549 [6]): > 5000 nM
- Activity (A549 [16]): Active
- inhibition (A549 [7]): Active
- inhibition (A549 [8]): Active
- IC50 (MCF7 [10]): 0.8 nM
- IC50 (MCF7 [12]): 0.9 nM

Structure (SMILES): CC[C@@]1(O)C(=O)OCc2c1cc1n(c2=O)Cc2cc3ccccc3nc2-1 [CAMPTOTHECIN]
- IC50 (A549 [6]): 1300 nM
- IC50 (MCF7 [10]): 3 nM
- IC50 (MCF7 [12]): 0.5 nM

Structure (SMILES): CC[C@@]1(OC(=O)CCCSSCCCC(=O)OCCC/C(C)=C/CC/C(C)=C/CC/C=C(\C)CC/C=C(\C)CCC=C(C)C)C(=O)OCc2c1cc1n(c2=O)Cc2cc3ccccc3nc2-1
- Stability [1]: 224.3 nm
- Stability [2]: 250.6 nm
- Stability [3]: 339.7 nm
- Stability [4]: 210.2 nm
- Stability [5]: 376.4 nm
- IC50 (A549 [6]): > 5000 nM
- Stability [9]: 195.3 nm
- IC50 (MCF7 [10]): 800 nM
- Stability [11]: 160.3 nm
- IC50 (MCF7 [12]): 8600 nM
- Stability [13]: 198.9 nm
- remaining at 48 h, 2 mg/ml [14]: 70%

Structure (SMILES): COc1cc([C@@H]2c3cc4c(cc3[C@H](O)[C@H]3COC(=O)[C@H]23)OCO4)cc(OC)c1OC [PODOFILOX]
- IC50 (A549 [6]): 59 nM
- inhibition (A549 [7]): Active
- inhibition (A549 [8]): Active
- IC50 (MCF7 [10]): 0.4 nM
- IC50 (MCF7 [12]): 0.1 nM
